A short description of data set [1]: Cmax in lean C57BL/6J mouse at 100 mg/kg, ip by LC-MS analysis. Set-up: dose 100 mg/kg, route intraperitoneal. The class given is ADME, organism-based. Particulars: in vivo. An outline of the steps: (§1)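 Male lean C57BL/6J mice, 13–15 weeks old, given one i.p. dose of 100 mg kg−1 (n = 5). Tail or eye-socket blood was taken from 20 min to 43 h and spun to plasma. 30 μL plasma was mixed with 100 μL 10% TCA in H2O/CH3CN (1:1) and chilled at 277 K for 15 min. After centrifugation the peptide left in the supernatant was quantified by LC–MS. Two independent experiments.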

A short description of data set [2]: Hemolytic activity against mouse RBC at 300 uM after 1 hr at 310 K. Type of data set: ADME, cell-based, Erythrocyte. Particulars: mouse red blood cells (erythrocytes), read-out: Activity. An outline of the steps:
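Fresh mouse red cells were washed six times and suspended at 1 × 10^8 cells/mL in PBS. Peptides at 2.3–300 μM were added for 1 h at 310 K. After centrifugation, hemoglobin in the supernatant was read at 576 nm. PBS served as 0% and 0.1% Triton X-100 as 100% lysis. Three independent experiments in duplicate.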

Data set [3] relates to Mus musculus. The data set can be described thus: AUC (0 to 43 hrs) in lean C57BL/6J mouse at 100 mg/kg, ip by LC-MS analysis. Type of data set: ADME, organism-based. Set-up: time < 43 hr, dose 100 mg/kg, route intraperitoneal. Particulars: in vivo. The method, boiled down:
as §1

The nature of data set [4]: Absolute bioavailability in lean C57BL/6J mouse at 100 mg/kg, ip by LC-MS analysis. Type of data set: ADME, organism-based. The conditions noted are these: in vivo. An outline of the steps:
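Mice received the peptide by orbital i.v. injection (taken as 100%) or by i.p. injection. Plasma was sampled from 20 min to 43 h, TCA-precipitated and analysed by LC–MS. Fabc% = (AUCip × Div)/(AUCiv × Dip) × 100%. Two independent experiments.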

The subject of data set [5] is Mus musculus. The experiment in a line: Induction of insulin levels in lean C57BL/6J mouse at 80 mg/kg, ip after 30 to 120 mins post injection by ELISA. Type of data set: functional, organism-based. An outline of the steps: (§2)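 Male lean C57BL/6J mice received 80 mg kg−1 i.p. (n = 5) or PBS. At 30 or 120 min, heparinized blood was taken from tail or eye socket and spun to plasma. Insulin (5 μL plasma), C-peptide, glucagon, beta-endorphin and TNF alpha (10 μL each) were measured by ultrasensitive ELISA. Mean ± SEM, two-tailed t test.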
Background: ELISA stands for enzyme-linked immunosorbent assay.

Data set [6] in a line: Tmax in lean C57BL/6J mouse at 100 mg/kg, ip by LC-MS analysis. The class given is ADME, organism-based. Particulars: in vivo. An outline of the steps:
as §1

For data set [7], the system named is Mus musculus. The data set can be described thus: Toxicity in lean C57BL/6J mouse assessed as body weight change at 80 mg/kg, ip after 3 days. The conditions noted are these: in vivo, 72 h. Type of data set: organism-based. The method, boiled down:
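Male lean C57BL/6J mice (13–15 weeks) received 80 mg kg−1 i.p. or PBS vehicle (n = 6 each). Behaviour and body weight were monitored.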

A short description of data set [8]: Selectivity ratio of IC50 for NEP (unknown origin) to IC50 for mouse His-tagged IDE (42 to 1019 residues).
Data set [9] in a line: Drug uptake in human HeLa cells at 5 uM using FITC-labeled compound after 2 hrs at 310 K by LC-MS analysis. The class given is ADME, cell-based. The method, boiled down:
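HeLa cells were exposed to FITC-labelled peptide for 2 h, washed with PBS and 0.4% trypan blue, then trypsinized, washed and lysed. The lysates were examined by LC–MS.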

The nature of data set [10]: Metabolic stability in 25% mouse serum assessed as compound remaining at 250 uM up to 24 hrs by LC-MS analysis. The class given is ADME, cell-free. An outline of the steps: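 Peptide at a final 250 μM in 25% mouse serum was incubated at 310 K for 0–24 h. Samples were quenched in 12% TCA in H2O/CH3CN (1:1) and chilled at 277 K for 15 min. After centrifugation, the intact peptide in the supernatant was quantified by LC–MS. Three independent experiments.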

In data set [11] the target is Insulin-degrading enzyme (Homo sapiens) (UniProt P14735). The experiment in a line: Inhibition of IDE (unknown origin) assessed as potentiation of insulin-induced AKT phosphorylation in rat skeletal muscle cells at 100 uM preincubated for 10 mins followed insulin addition measured by Western blot analysis. Type of data set: cell-based. The method, boiled down:
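Rat skeletal muscle cells were treated with 100 nM IDE plus peptide, for 10 min or at time points up to 24 h with 100 μM. Insulin (10 nM) was then added for 10 min. RIPA lysates were run on 10% SDS-PAGE and blotted for pAKT and AKT with GAPDH as loading control. Densitometry on three regions, two-tailed t test.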
For orientation: In western blotting, separated proteins are transferred to a membrane and probed.

The target in the next data set is Insulin-degrading enzyme (Homo sapiens, UniProt P14735, E111Q). The data set can be described thus: Binding affinity to IDE E111Q mutant (unknown origin) using N-terminal FITC-labeled compound after 2 hrs in absence of light at 298 K by fluorescence polarization assay. The method, boiled down:
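IDE-E111Q was titrated against 20 nM FITC-labelled peptide in 20 mM Tris-HCl pH 8.0, 50 mM NaCl, 1 mM TCEP and incubated 2 h at 277 K in the dark. Polarization was read at 298 K (ex 480, em 535 nm) and plotted against IDE concentration. Three independent experiments, each in duplicate.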

A short description of data set [12]: Selectivity ratio of IC50 for ACE (unknown origin) to IC50 for mouse His-tagged IDE (42 to 1019 residues).
For data set [13], the system named is Mus musculus. The experiment in a line: Anti-diabetic activity in DIO C57BL/6J mouse model assessed as reduction in glucose levels at 80 mg/kg, ip administered 30 min prior to glucose stimulation […] by GTT. Type of data set: functional, organism-based.
In data set [14] the test system is Mus musculus. The experiment in a line: Effect on basal c-peptide levels in lean C57BL/6J mouse at 80 mg/kg, ip after 30 to 120 mins post injection by ELISA. Type of data set: ADME, organism-based. The conditions noted are these: in vivo. An outline of the steps: as §2
Data set [15] in a line: Drug uptake in brain parenchyma of lean C57BL/6J mouse at 80 mg/kg, iv using FITC-labeled compound by two-photon microscopic analysis. The conditions noted are these: in vivo.
The subject of data set [16] is Mus musculus. The data set can be described thus: Induction of glucagon levels in lean C57BL/6J mouse at 80 mg/kg, ip after 30 to 120 mins post injection by ELISA. The class given is functional, organism-based. An outline of the steps: as §2
Data set [17] can be described thus: Drug uptake in human HeLa cells at 5 uM using FITC-labeled compound after 2 hrs at 310 K by DAPI-staining based confocal microscopy. The class given is ADME, cell-based.
For data set [18], the target named is Insulin-degrading enzyme (Homo sapiens) (UniProt P14735). The experiment in a line: Inhibition of IDE (unknown origin)-mediated FITC-insulin degradation in rat skeletal muscle cells at 100 uM after 10 mins at 310 K by DAPI-staining based fluorescent inverted microscopic imaging analysis. The class given is cell-based. The method, boiled down: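 Rat skeletal muscle cells on coverslips were given 100 nM wild-type IDE and 100 μM peptide for 10 min at 310 K, then FITC-insulin for a further 10 min. Cells were washed, fixed in 4% paraformaldehyde, stained with DAPI and imaged by fluorescent inverted microscopy. Repeated three times.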
Insulin-degrading enzyme (Homo sapiens), sequence (P14735 whole entry): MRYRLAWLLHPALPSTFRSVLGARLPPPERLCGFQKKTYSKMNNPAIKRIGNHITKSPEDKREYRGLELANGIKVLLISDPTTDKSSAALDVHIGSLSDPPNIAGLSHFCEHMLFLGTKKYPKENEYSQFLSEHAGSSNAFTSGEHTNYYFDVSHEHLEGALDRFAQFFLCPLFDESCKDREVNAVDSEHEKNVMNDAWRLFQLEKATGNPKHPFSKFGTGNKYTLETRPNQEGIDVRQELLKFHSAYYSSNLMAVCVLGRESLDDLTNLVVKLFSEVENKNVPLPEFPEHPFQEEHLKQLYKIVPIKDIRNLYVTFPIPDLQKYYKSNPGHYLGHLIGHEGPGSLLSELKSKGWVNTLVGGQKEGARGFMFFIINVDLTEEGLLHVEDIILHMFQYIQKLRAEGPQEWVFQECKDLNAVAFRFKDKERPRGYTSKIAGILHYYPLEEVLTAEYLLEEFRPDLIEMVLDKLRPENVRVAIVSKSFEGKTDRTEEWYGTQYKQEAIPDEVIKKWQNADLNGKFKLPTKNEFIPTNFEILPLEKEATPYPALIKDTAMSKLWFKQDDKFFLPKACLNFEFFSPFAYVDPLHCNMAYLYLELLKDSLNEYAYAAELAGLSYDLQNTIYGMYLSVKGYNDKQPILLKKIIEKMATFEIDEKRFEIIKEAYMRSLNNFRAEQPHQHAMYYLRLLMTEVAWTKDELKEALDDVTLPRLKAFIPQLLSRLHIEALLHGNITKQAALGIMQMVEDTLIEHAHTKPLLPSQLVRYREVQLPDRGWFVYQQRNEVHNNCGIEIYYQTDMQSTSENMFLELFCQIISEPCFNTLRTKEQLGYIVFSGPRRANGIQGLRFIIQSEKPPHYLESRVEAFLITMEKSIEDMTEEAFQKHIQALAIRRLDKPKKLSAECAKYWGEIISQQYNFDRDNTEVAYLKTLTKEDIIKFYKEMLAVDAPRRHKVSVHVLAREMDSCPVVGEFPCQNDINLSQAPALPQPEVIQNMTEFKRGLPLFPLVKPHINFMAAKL

For data set [19], the system named is Mus musculus. The data set can be described thus: Effect on basal TNFalpha levels in lean C57BL/6J mouse at 80 mg/kg, ip after 30 to 120 mins post injection by ELISA. The conditions noted are these: in vivo. The class given is ADME, organism-based. An outline of the steps: as §2
A short description of data set [20]: Drug uptake in human HeLa cells at 5 uM using FITC-labeled compound after 2 hrs at 310 K by trypan blue-fluorescence based FACS analysis. The class given is ADME, cell-based. The method, boiled down: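 HeLa cells were grown overnight in DMEM with 10% FBS, then given 5 μM FITC-labelled peptide in FBS-free medium for 2 h at 310 K. Cells were washed with PBS and 0.4% trypan blue, trypsinized and washed. Mean fluorescence was measured by flow cytometry with gated cell counts. Three independent experiments.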
On the technique in general: A flow cytometer gives signals particle by particle.

Calls of active or inactive are those of the source. No cut-off for these calls is given here. Some results are limits rather than exact numbers.

Insulin-degrading enzyme, sequence (P14735 whole entry E111Q): as the sequence (P14735 whole entry) above, with E111Q counted along it

On to `CC(=O)N[C@@H](CCC(=O)O)C(=O)N[C@@H](Cc1c[nH]c2ccccc12)C(=O)N[C@@H](CCCNC(=N)N)C(=O)N[C@@H](Cc1ccccc1)C(=O)N[C@H]1CC(=O)NC[C@@H](C(=O)N[C@@H](CC(C)C)C(=O)N[C@@H](Cc2ccc(O)cc2)C(=O)N[C@@H](CC(C)C)C(=O)N[C@H](C(=O)N[C@@H](CS)C(=O)NCC(N)=O)C(C)C)NC(=O)[C@H](CCC(=O)O)NC(=O)[C@@H]2CCCN2C(=O)[C@H]2CCCN2C(=O)CNC1=O`, for which the highest concentration (Cmax) in [1] was found to be 619 µg/mL. In data set [2], the hemolysis at 1 h, 300 µM is < 10%. In the data set with Mus musculus [3], this compound showed an area under the curve (AUC) of 7600 µg·h/mL. In data set [4], this compound registered a bioavailability of 83.5%. In addition, the outcome in the data set with Mus musculus [5], in the data set on Mus musculus [13] and in the data set on Mus musculus [16] was Active. In addition, in [6], the Tmax came out at 1.4 h. The Activity entry in the data set on Mus musculus [7], in the data set on Mus musculus [14] and in the data set on Mus musculus [19] was “Non-Toxic” throughout. Further, the Ratio IC50 in data set [8] and in data set [12] was > 1000 throughout. The Drug uptake entry in data set [9] is listed as “Active”; in data set [15], “Not Active”; in data set [17], “Active”; in data set [20] it was “Active”. For the same compound, the Stability result in data set [10] is “Unstable”. The inhibition entry in [11] and in [18] was “Active” in each case. Further, the dissociation constant Kd on Insulin-degrading enzyme was 22 nM.

By Cmax is commonly meant the peak of the concentration-time curve. The AUC is the area under the concentration-time curve, a measure of exposure. As usually defined, the bioavailability is the share of a dose that reaches the circulation, judged against a reference dose that is usually intravenous. The low end stands for poor availability, the high end for good availability. Usually Tmax stands for the time at which the peak concentration occurs. The Kd is the constant that tells how readily two partners part at equilibrium. Low values mean higher affinity, high ones lower affinity.

Source of the values: ChEMBL document CHEMBL4196173, “Stabilized β-Hairpin Peptide Inhibits Insulin Degrading Enzyme” (J Med Chem, 2018).
